Experimental data from ChEMBL document CHEMBL4024758, “Structure-Based Design and Discovery of New M2 Receptor Agonists” (J Med Chem, 2017).
Activity calls are given as the source filed them. No cut-off for these calls is given here.

Experiments:
[1] = biological target: T1, Muscarinic acetylcholine receptor M1 (Homo sapiens, UniProt P11229); assay: Displacement of [3H]N-methyl-scopolamine bromide from human recombinant muscarinic M1 receptor expressed in HEK293T cell membranes after 1 hr by liquid scintillation counting method; format: cell-based, HEK-293T
T1 sequence (P11229 whole entry): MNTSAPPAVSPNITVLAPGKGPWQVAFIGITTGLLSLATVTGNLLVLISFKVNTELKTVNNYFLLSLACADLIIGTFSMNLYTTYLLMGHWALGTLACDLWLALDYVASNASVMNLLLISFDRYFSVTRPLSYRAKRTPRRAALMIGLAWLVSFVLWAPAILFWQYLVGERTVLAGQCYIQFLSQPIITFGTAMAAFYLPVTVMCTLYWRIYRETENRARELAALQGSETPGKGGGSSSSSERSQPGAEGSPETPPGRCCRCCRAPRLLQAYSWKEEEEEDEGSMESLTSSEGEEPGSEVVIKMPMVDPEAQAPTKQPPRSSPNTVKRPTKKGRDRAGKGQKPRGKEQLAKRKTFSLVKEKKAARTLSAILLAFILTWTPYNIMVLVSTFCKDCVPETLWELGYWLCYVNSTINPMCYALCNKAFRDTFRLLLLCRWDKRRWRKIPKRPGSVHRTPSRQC

[2] = biological target: T2, Muscarinic acetylcholine receptor M2 (Homo sapiens, UniProt P08172); assay: Displacement of [3H]N-methyl-scopolamine bromide from human recombinant muscarinic M2 receptor expressed in HEK293T cell membranes after 1 hr by liquid scintillation counting method; set-up: species or system HEK-293T
T2 sequence (P08172 whole entry): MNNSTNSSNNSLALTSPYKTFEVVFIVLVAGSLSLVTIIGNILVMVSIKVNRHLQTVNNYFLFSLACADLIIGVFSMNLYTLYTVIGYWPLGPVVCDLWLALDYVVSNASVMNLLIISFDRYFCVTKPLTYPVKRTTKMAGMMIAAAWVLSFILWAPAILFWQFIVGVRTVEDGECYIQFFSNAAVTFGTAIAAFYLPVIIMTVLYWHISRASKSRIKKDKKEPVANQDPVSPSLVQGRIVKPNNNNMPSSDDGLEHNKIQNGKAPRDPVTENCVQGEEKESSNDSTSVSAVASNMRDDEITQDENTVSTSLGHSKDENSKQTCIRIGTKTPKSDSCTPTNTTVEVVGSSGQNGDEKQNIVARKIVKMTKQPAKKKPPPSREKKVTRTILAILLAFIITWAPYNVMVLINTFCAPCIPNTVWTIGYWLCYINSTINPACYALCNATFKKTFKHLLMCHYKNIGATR

[3] = biological target: Muscarinic acetylcholine receptor M3 (Homo sapiens, UniProt P20309); assay: Displacement of [3H]N-methyl-scopolamine bromide from human recombinant muscarinic M3 receptor expressed in HEK293T cell membranes after 1 hr by liquid scintillation counting method; format: cell-based, HEK-293T
[4] = biological target: T2, Muscarinic acetylcholine receptor M2; assay: Agonist activity at human recombinant muscarinic M2 receptor co-expressed with Galphaqi5-HA in African green monkey COS7 cells assessed as IP accumulation after 2 hrs in presence of myo-[3H]inositol by liquid scintillation counting method; format: functional
[5] = biological target: T3, Muscarinic acetylcholine receptor M2 (Homo sapiens) (UniProt P08172); assay: Agonist activity at human recombinant muscarinic M2 receptor co-expressed with Galphaqi5-HA in African green monkey COS7 cells assessed as IP accumulation after 2 hrs in presence of myo-[3H]inositol by liquid scintillation counting method relative to carbachol; format: functional
T3 sequence (whole entry): T2 sequence (P08172 whole entry)

[6] = biological target: T3, Muscarinic acetylcholine receptor M2 (Homo sapiens); assay: Agonist activity at human recombinant muscarinic M2 receptor co-expressed with Galphaqi5-HA in African green monkey COS7 cells assessed as IP accumulation at 100 uM after 2 hrs in presence of myo-[3H]inositol by liquid scintillation counting method relative to carbachol; format: functional
[7] = biological target: T3, Muscarinic acetylcholine receptor M2 (Homo sapiens); assay: Agonist activity at Gi/o coupled recombinant human M2 mAChR expressed in CHO-FlpIn cells assessed as IP-one accumulation after 40 mins by HTRF assay; format: cell-based
Outline: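 Stably transfected CHO-FlpIn whole cells, 20000/well, grown overnight at 37 °C with 5% CO2. Cells were washed with PBS, then held 60 min at 37 °C in HEPES stimulation buffer with 50 mM LiCl, pH 7.4. ACh or test ligand was added and incubated 40 min.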

[8] = biological target: Neuronal acetylcholine receptor; alpha4/beta2 (Homo sapiens, UniProt P17787+P43681); assay: Displacement of [3H]cytisine from alpha4beta2 nAChR expressed in human recombinant SH-SY5Y cell membranes after 120 mins
Sequence of Neuronal acetylcholine receptor; alpha4/beta2 (P17787 whole entry): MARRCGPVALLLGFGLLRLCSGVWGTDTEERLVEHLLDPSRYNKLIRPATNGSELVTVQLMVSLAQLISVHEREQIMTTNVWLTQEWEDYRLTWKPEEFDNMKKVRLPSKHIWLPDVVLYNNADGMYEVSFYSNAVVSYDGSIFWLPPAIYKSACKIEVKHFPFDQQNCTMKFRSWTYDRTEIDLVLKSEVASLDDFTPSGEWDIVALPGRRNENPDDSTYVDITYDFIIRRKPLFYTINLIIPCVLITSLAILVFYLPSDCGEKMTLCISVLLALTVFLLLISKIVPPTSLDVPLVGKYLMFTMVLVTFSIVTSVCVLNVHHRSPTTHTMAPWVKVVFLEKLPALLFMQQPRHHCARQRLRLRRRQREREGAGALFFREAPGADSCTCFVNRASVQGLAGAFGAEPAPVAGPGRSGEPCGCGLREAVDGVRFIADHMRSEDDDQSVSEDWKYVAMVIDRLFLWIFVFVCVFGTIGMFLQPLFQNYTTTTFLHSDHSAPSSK
Sequence of Neuronal acetylcholine receptor; alpha4/beta2 (P43681 whole entry): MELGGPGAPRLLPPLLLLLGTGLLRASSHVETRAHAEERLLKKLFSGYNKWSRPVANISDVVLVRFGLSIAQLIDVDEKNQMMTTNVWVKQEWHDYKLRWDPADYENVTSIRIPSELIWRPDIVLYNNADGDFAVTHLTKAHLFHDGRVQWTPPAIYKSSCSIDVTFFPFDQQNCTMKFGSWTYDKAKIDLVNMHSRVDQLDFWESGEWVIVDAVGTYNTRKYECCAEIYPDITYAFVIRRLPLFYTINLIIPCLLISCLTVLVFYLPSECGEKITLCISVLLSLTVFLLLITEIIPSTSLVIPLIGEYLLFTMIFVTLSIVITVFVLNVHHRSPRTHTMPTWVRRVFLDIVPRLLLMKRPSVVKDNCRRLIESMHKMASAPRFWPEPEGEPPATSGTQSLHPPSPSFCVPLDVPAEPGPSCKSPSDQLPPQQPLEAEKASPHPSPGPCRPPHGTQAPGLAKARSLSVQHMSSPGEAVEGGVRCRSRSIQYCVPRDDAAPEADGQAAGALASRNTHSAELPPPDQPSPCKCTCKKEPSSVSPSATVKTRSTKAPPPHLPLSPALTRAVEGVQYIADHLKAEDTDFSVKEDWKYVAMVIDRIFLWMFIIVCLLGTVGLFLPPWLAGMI

Sequence of Muscarinic acetylcholine receptor M3 (P20309 whole entry): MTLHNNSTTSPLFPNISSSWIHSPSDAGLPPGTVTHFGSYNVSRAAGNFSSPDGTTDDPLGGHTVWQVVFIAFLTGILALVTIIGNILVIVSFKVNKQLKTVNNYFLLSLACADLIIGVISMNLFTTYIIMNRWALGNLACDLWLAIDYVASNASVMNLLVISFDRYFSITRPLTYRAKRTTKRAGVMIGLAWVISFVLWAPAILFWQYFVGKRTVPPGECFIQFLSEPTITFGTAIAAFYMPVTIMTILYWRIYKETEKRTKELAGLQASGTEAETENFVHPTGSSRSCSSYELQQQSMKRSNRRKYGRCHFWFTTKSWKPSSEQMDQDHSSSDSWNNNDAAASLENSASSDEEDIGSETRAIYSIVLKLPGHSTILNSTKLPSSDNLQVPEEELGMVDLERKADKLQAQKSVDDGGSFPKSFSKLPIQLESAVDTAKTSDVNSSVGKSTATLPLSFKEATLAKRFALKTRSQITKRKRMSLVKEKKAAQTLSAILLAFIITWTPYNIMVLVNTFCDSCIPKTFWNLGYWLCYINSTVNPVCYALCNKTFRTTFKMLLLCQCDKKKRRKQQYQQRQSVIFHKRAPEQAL

SMILES: C[N+](C)(C)CCc1ccc2ccoc2c1
- Ki [1]: 0.023 µM
- Ki [2]: 0.14 µM
- Ki [3]: 0.041 µM
- EC50 [4]: 0.22 µM
- Emax [5]: -14%

SMILES: C[N+](C)(C)CCc1cccc(OC(F)(F)F)c1
- Ki [1]: 7.8 µM
- Ki [2]: 9.2 µM
- Ki [3]: 11 µM
- Emax [6]: < 10%

SMILES: COc1cccc2c1CC([N+](C)(C)C)CC2 (centres undefined)
- Ki [1]: 1 µM
- Ki [2]: 0.93 µM
- Ki [3]: 2 µM

SMILES: COc1cccc2c1CC[N+](C)(C)C2
- Ki [1]: 14 µM
- Ki [2]: 26 µM
- Ki [3]: 24 µM

SMILES: COc1cccc2c1CCC([N+](C)(C)C)C2 (centres undefined)
- Ki [1]: 2.5 µM
- Ki [2]: 4.4 µM
- Ki [3]: 4 µM

SMILES: COc1cccc(C(O)C[N+](C)(C)C)c1 (centres undefined)
- Ki [1]: 13 µM
- Ki [2]: 29 µM
- Ki [3]: 12 µM
- Emax [6]: < 10%

SMILES: COc1ccc(F)c(CC[N+](C)(C)C)c1
- Ki [1]: 7.1 µM
- Ki [2]: 0.98 µM
- Ki [3]: 14 µM
- EC50 [4]: 23 µM
- Emax [5]: 44%

SMILES: C[N+](C)(C)C1CCc2cccc(O)c2C1 (centres undefined)
- Ki [1]: 2.9 µM
- Ki [2]: 4.2 µM
- Ki [3]: 16 µM

SMILES: CN(C)C1CCc2cccc(O)c2C1 (centres undefined)
- Ki [1]: > 50 µM
- Ki [2]: > 50 µM
- Ki [3]: 28 µM

SMILES: COc1cccc2c1C[N+](C)(C)CC2
- Ki [1]: 17 µM
- Ki [2]: 6.3 µM
- Ki [3]: 5.8 µM

SMILES: COc1ccccc1CC[N+](C)(C)C
- Ki [1]: 4.9 µM
- Ki [2]: 5.7 µM
- Ki [3]: 4.7 µM
- EC50 [4]: 9.1 µM
- Emax [5]: 21%

SMILES: COc1ccccc1C[N+](C)(C)C
- Ki [1]: 26 µM
- Ki [2]: > 50 µM
- Ki [3]: > 50 µM
- EC50 [4]: 18 µM
- Emax [5]: 51%

SMILES: CC(=O)OCC[N+](C)(C)C
- Activity [7]: inactive

SMILES: C[N+](C)(C)CCc1cccc(O)c1
- Ki [1]: 20 µM
- Ki [2]: 14 µM
- Ki [3]: 13 µM
- EC50 [4]: 10 µM
- Emax [5]: 44%

SMILES: COc1cccc2c1CC(N(C)C)CC2 (centres undefined)
- Ki [1]: 2 µM
- Ki [2]: 1.2 µM
- Ki [3]: 0.83 µM

SMILES: c1csc(COC2CCNC2)n1 (centres undefined)
- Ki [1]: 4.2 µM
- Ki [2]: 6 µM
- Ki [3]: 4.1 µM
- EC50 [4]: 9.9 µM
- Emax [5]: 74%

SMILES: CN1CCC(COCc2cccnc2)C1 (centres undefined)
- Ki [1]: 38 µM
- Ki [2]: 39 µM
- Ki [3]: 75 µM
- EC50 [4]: > 100 µM
- Emax [6]: 38%

SMILES: c1cncc(COCC2CCNC2)c1 (centres undefined)
- Ki [1]: 18 µM
- Ki [2]: 11 µM
- Ki [3]: 36 µM
- EC50 [4]: 29 µM
- Ki [8]: 0.2 µM
- Emax [5]: 74%

SMILES: COc1cccc(C(=O)C[N+](C)(C)C)c1
- Ki [1]: 0.17 µM
- Ki [2]: 2.4 µM
- Ki [3]: 0.21 µM
- Emax [6]: < 10%

SMILES: COc1cccc2c1CC(C[N+](C)(C)C)CC2 (centres undefined)
- Ki [1]: 1.8 µM
- Ki [2]: 1.3 µM
- Ki [3]: 3.9 µM

SMILES: COc1cccc(C2CC2C[N+](C)(C)C)c1 (centres undefined)
- Ki [1]: 7.3 µM
- Ki [2]: 15 µM
- Ki [3]: 8.7 µM

SMILES: C[N+](C)(C)CCCc1ccc2ccoc2c1
- Ki [1]: 0.063 µM
- Ki [2]: 0.23 µM
- Ki [3]: 0.14 µM
- EC50 [4]: 0.027 µM
- Emax [5]: 12%

SMILES: CCOc1cccc(CC[N+](C)(C)C)c1
- Ki [1]: 42 µM
- Ki [2]: 27 µM
- Ki [3]: 43 µM
- Emax [6]: 40%

SMILES: COc1cccc2c1CCC(C[N+](C)(C)C)C2 (centres undefined)
- Ki [1]: 17 µM
- Ki [2]: 14 µM
- Ki [3]: 25 µM

SMILES: CNCCc1cccc(OC)c1
- Ki [1]: 0.74 µM
- Ki [2]: 1 µM
- Ki [3]: 0.78 µM
- EC50 [4]: 8.2 µM
- Emax [5]: -12%

SMILES: C[N+](C)(C)CC#CCOC1=NOCC1
- Ki [1]: 0.35 µM
- Ki [2]: 0.0049 µM
- Ki [3]: 0.55 µM
- EC50 [4]: 0.00028 µM
- Emax [5]: 125%

SMILES: COc1cccc(/C=C/C[N+](C)(C)C)c1
- Ki [1]: 16 µM
- Ki [2]: 22 µM
- Ki [3]: 21 µM

SMILES: C[N+](C)(C)C1CCc2ccc3ccoc3c2C1 (centres undefined)
- Ki [1]: 0.38 µM
- Ki [2]: 0.79 µM
- Ki [3]: 0.69 µM
- EC50 [4]: 2.3 µM
- Emax [5]: -8.3%

SMILES: c1cncc(COC2CCCNC2)c1 (centres undefined)
- Ki [1]: 10 µM
- Ki [2]: 17 µM
- Ki [3]: 10 µM
- EC50 [4]: 13 µM
- Ki [8]: 0.0016 µM
- Emax [5]: 60%

SMILES: CN1CCCC(OCc2cccnc2)C1 (centres undefined)
- Ki [1]: 20 µM
- Ki [2]: 46 µM
- Ki [3]: 42 µM
- EC50 [4]: 50 µM
- Emax [5]: 33%

SMILES: C[N+]1(C)CCC(OCc2nccs2)C1 (centres undefined)
- Ki [1]: 6.1 µM
- Ki [2]: 10 µM
- Ki [3]: 12 µM
- EC50 [4]: 10 µM
- Emax [5]: 28%

SMILES: COc1cccc(C#CC[N+](C)(C)C)c1
- Ki [1]: 20 µM
- Ki [2]: 50 µM
- Ki [3]: 20 µM

SMILES: C[N+](C)(C)CCc1cccc(Cl)c1
- Ki [1]: 4.5 µM
- Ki [2]: 4.8 µM
- Ki [3]: 5.8 µM
- Emax [6]: < 10%
